High-throughput results (PubChem BioAssay)
procasp3 activ – activators of human procaspase-3 D3A mutant, primary screen, biochemical, absorbance, PC-3 D3A mutant, single concentration; Caspase-3 (Homo sapiens), P42574; recombinant procaspase-3 D3A, Ac-DEVD-pNA absorbance 405 nm; activation, % at 8.5 µM; actives 0.11% (n = 330,000); AID 463141, 2010;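 active = activation above the mean of all tested compounds plus 3 SD, cut at about 21% in these data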;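 also: 0% = DMSO alone and 100% = DMSO wells spiked with extra 5 µM PC-3 D3A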
Target sequence (P42574 whole entry D9A/D28A/D175A): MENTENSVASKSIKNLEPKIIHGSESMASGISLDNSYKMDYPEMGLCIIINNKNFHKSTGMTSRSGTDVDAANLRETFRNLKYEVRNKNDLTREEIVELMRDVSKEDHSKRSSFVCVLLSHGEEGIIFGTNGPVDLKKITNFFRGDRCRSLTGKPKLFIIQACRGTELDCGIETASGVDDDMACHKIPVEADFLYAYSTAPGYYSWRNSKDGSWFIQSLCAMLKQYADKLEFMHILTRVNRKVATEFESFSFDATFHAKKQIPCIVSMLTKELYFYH
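System: Procaspase-3 D3A mutant. Medium: Zinc-free 300 mM NaCl, 50 mM HEPES, 0.01% Triton X-100. Schedule: 1 h preincubation plus 2 h reaction at 25 °C. Measured by: 405 nm absorbance of p-nitroaniline, reads at 0 and 120 min. Read-out: percent activation relative to control range.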
proCasp7 act – procaspase-7 activators, primary screen, counter-screen for procaspase-3 activator project, biochemical, absorbance, HTS, human; Caspase-7 (Homo sapiens), P55210; recombinant procaspase-7, Ac-DEVD-pNA absorbance 405 nm; D23A/D198A/D206A triple mutant, cannot self-cleave; scale: DMSO 0, 5 µM enzyme 100; activation, % at 8.5 µM; actives 0.093% (n = 330,000);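 active = percent activation above the screen-wide mean plus 3 SD, cut at about 25% in these data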
Target sequence (P55210 whole entry D23A/D198A/D206A): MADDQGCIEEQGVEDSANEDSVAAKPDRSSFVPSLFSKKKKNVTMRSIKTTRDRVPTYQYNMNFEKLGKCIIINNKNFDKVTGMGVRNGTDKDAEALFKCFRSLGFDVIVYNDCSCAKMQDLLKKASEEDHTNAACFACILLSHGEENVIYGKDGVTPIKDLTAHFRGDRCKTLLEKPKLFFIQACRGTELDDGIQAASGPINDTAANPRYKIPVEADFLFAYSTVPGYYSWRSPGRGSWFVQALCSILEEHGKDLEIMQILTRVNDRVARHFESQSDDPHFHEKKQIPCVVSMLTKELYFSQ
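Material: Procaspase-7 triple mutant (PC-7 D3A) | Quantity: 2 µM procaspase-7 mutant as dispensed | Reagent: DEVD-pNA substrate | Times: 1 h preincubation, 2 h reaction | Technique: 405 nm absorbance of p-nitroaniline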
PolyA inh – polyadenylation inhibitors in yeast reporter cells, primary screen, luminescence, S. cerevisiae | AID 1875, 2009 | actives 0.02% (n = 300,000) | activity score, % at 12 µM | S. cerevisiae SKY197-pL101 polyadenylation reporter, beta-gal luminescence; efflux-impaired pdr1/pdr3 knockout yeast; score 100 = 6 SD above DMSO;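 active = lowest replicate activity score at least 50, where 100 means six control SD above control mean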;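 also: yeast exposed to compound for 9 h at 30 °C; higher score means more reporter readthrough which indicates perturbed polyadenylation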
AHR activator – AHR activators, primary screen, cell-based, luminescence, luciferase reporter, human; Aryl hydrocarbon receptor (Homo sapiens), P35869; AHR-responsive luciferase reporter cells; activation, % at 5 µM; actives 2.5% (n = 320,000); in the data active = activation above about 47%;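 also: 0% = vehicle wells and 100% = reference agonist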
proCasp7 act trip – procaspase-7 activators, counter-screen for procaspase-3 activator project, biochemical, absorbance, triplicate, human; activation, % at 8.5 µM; recombinant procaspase-7, Ac-DEVD-pNA absorbance; asp23/198/206-to-Ala mutant, cannot self-cleave; 210 tested, under 10 active; shares compounds with procasp3 activ;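 active = mean activation above a set limit taken from an earlier procaspase-7 screen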;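 also: 0% = DMSO wells and 100% = DMSO plus 5 µM procaspase-7 enzyme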
procasp3 conf – activators of human procaspase-3 D3A mutant, confirmation, biochemical, absorbance, PC-3 D3A mutant, triplicate. shares compounds with procasp3 activ. recombinant PC-3 D3A, Ac-DEVD-pNA absorbance 405 nm; 100% is higher-enzyme control. activation, % at 8.5 µM. actives 10% (n = 210). AID 488954, 2010;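 active = mean activation above a set limit carried over from the earlier primary screen, cut at about 22% in these data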
The depositor's hits bear a star; / = no result given. Rows were chosen to be rich in hits. Some 2.6% of all compounds tested hit in one or more screens of this group.

SMILES | procasp3 activ | proCasp7 act | PolyA inh | AHR activator | proCasp7 act trip | procasp3 conf
O=[N+]([O-])c1cccc(-c2ccc(CN3CCN(c4ccccc4)CC3)o2)c1 | 23* | -4 | 4 | 5 | -4 | 2
COc1sc(SC)cc1/C=N/NC(=O)c1ccncc1 | -5 | 1 | 6 | 11 | / | /
Cc1cc(-c2sccc2C)nc(-n2cccc2)n1 | 1 | -13 | -23 | 23 | / | /
CCN(CC)S(=O)(=O)c1ccc2c(c1)c(=O)c(C(=O)N1CCOCC1)cn2C | 46* | 7 | 13 | -3 | 3 | 1
O=C(CN1C(=O)/C(=C\c2ccccc2Br)Oc2ccccc21)NCCCN1CCOCC1 | 32* | 25 | -4 | 3 | -18 | -13
CC(=O)Oc1cccc2c1C(=O)c1c(OC(C)=O)cc(C(=O)O)cc1C2=O | 26* | 16 | -6 | 0 | 17 | 32*
O=C(NCc1cccnc1)c1cc2nc(-c3cccs3)cc(C(F)(F)Cl)n2n1 | -6 | -4 | -5 | 0 | / | /
CCOC(=O)N1CCN(C(=O)/C(=C/c2cccs2)NC(=O)c2ccc(OC)c(OC)c2)CC1 | -7 | -14 | -7 | 6 | / | /
O=C(NCC(=O)N(c1cccc(F)c1)C(C(=O)NC1CCCC1)c1ccncc1)c1cccs1 (stereo not given) | -4 | 4 | 2 | -3 | / | /
COc1ccc(C)cc1S(=O)(=O)NCC(c1ccc2c(c1)OCO2)N1CCOCC1 (stereo not given) | -4 | 10 | 1 | 1 | / | /
O=C(CC1C(=O)NCCN1Cc1cccc(F)c1)NCCCOc1cccnc1 (stereo not given) | -4 | 4 | -11 | -1 | / | /
COc1nc(-c2ccccc2)ccc1-c1noc(-c2ccccc2)n1 | 4 | -1 | -6 | 45 | / | /
O=c1cc(CN2CCN(S(=O)(=O)c3ccc4c(c3)OCCO4)CC2)c2ccc(O)cc2o1 | 22* | 24 | 7 | -4 | -22 | -14
CC(NC(=O)c1cc2cc([N+](=O)[O-])ccc2oc1=O)C1CCCO1 (stereo not given) | 22* | 21 | -26 | 1 | 21 | 32*
Cc1ccc(S(=O)(=O)Oc2ccc(/C=C(/NC(=O)c3ccccc3)C(=O)O)cc2)cc1 | 57* | 0 | -11 | 5 | 3 | 4
COCCC(=O)Nc1ccc2c(c1)CN(C(=O)CSC)CC2 | -7 | 13 | -10 | 6 | / | /
O=C(NCCc1ccccc1)c1ccccc1Cl | 4 | -6 | -10 | -9 | / | /
COc1ccc(CCn2c(SCCN3CCCCC3)nc3ccccc3c2=O)cc1OC | 8 | 8 | 24 | -3 | / | /
CN1/C(=C/C(=O)c2ccc(Cl)cc2)Sc2cc3c(cc21)OCO3 | 40* | 11 | 5 | 16 | -13 | 2
Cn1c(N)nc2nc(CCc3ccccc3)c(=O)[nH]c2c1=O | 22* | 6 | -6 | 18 | -22 | -14
COc1ccccc1/C=[N+](\[O-])C1SC(=S)N(C)C1(C)C (stereo not given) | 0 | 1 | -9 | -2 | / | /
COc1ccc(NC(=O)CN(C)C(=O)c2sc3cc(Cl)ccc3c2Cl)cc1 | -2 | 2 | -10 | -2 | / | /
O=c1[nH]c2ccccc2nc1-c1cccs1 | 34* | 1 | -26 | 31 | -22 | -14
CCCCN(C(=O)C1CCCO1)c1c(N)n(CCC)c(=O)[nH]c1=O (stereo not given) | 1 | 2 | / | 1 | / | /
Cc1ccc(C)c(N(CC(=O)Nc2ccc(-c3nc4ccc(C)cc4s3)cc2)S(C)(=O)=O)c1 | 24* | 24 | -15 | 7 | 17 | 23*
SMILES | procasp3 activ | proCasp7 act | PolyA inh | AHR activator | proCasp7 act trip | procasp3 conf
O=C1CC(c2ccc(F)cc2)CC2=C1C(c1ccc([N+](=O)[O-])o1)Nc1ccccc1N2 (stereo not given) | -1 | -2 | 6 | 8 | / | /
CC(=O)Nc1ccc(C2=NN(CC#N)C(=O)SC2)cc1 | 0 | -8 | 28 | 2 | / | /
Cc1c(CCC(=O)O)c(=O)oc2cc(O)ccc12 | 24* | 21 | 18 | 0 | -21 | -12
C=CCn1c(=NC(=O)c2cc(-c3cccs3)nc3ccccc23)sc2cc(S(N)(=O)=O)ccc21 | 78* | 14 | 30 | 17 | 15 | 20
O=c1c2ccccc2c(-c2ccccc2)nn1-c1cc(Cl)cc(Cl)c1 | 22* | 3 | 6 | 0 | 3 | 6
COc1ccc(-c2ccc(C#N)c(SCC(=O)OCc3ccccc3)n2)cc1OC | 34* | 10 | 4 | -2 | 4 | 6
O=C(O)c1nn(CCOc2ccccc2F)c(=O)c2ccccc12 | 22* | 6 | -19 | -1 | 0 | 3
Cc1ccccc1C(=O)N1CCC(C(=O)Nc2nccs2)CC1 | 1 | 10 | 9 | 5 | / | /
O=C1NC2=C(C(=O)CCC2)C(c2ccc(OC(F)F)cc2)N1 (stereo not given) | 5 | 0 | -3 | -1 | / | /
CCC(=O)Nc1c(S(=O)(=O)c2ccc(C)cc2)c2nc3ccccc3nc2n1C(C)c1ccccc1 (stereo not given) | 26* | 6 | 7 | 2 | -22 | -14
CC(C)(C)c1ccc(S(=O)(=O)N2CCNC(=O)C2)cc1 | 13 | 11 | / | -1 | / | /
O=C(CN1CCN(c2cccc(Cl)c2)CC1)NC1CCCc2ccccc21 (stereo not given) | -1 | 4 | -16 | 1 | / | /
COc1ccc(-n2c(CCc3ccccc3)nnc2SCC(=O)NCc2ccccc2)cc1 | 59* | -4 | -7 | 4 | 0 | 4
CCc1ccc(NC(=O)Cc2cn(C)c3ccccc23)cc1 | 2 | 9 | 27 | 37 | / | /
O=S(=O)(Cc1ccccc1)Oc1ccccc1 | 0 | -2 | -8 | 0 | / | /
